{"source": "ChEMBL document CHEMBL1126990", "about": "“Design and synthesis of 18F-labeled neurotoxic analogs of MPTP” (J Med Chem, 1993)", "key": {"Mus musculus [1]": {"species_on_record": "Mus musculus", "test": "Biodistribution of [18F]-radiolabeled compound in the mouse bone after 60 minutes (average uptake in (%injected dose)/(% body weight)", "format": "ADME, organism-based, Bone element", "conditions": "in vivo, 1 h", "outline": "(§1)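 Adult male C57 Black mice (about 20 g), anesthetized with 1 mg sodium pentobarbital ip, given 0.1 mL (~0.05 mCi) tracer via tail vein. Killed by cervical dislocation at set times (5–90 min). Organs sampled, counted, weighed. Injected dose measured against weighed standards, minus residual tail activity. %id/g multiplied by body weight gives normalized uptake. Mean ± SD, N = 3 (N = 2 at 5 min).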"}, "Mus musculus [2]": {"species_on_record": "Mus musculus", "test": "Biodistribution of [18F]-radiolabeled compound in the mouse intestine after 60 minutes (average uptake in (%injected dose)/(% body weight)", "format": "ADME, organism-based", "conditions": "in vivo, 1 h", "outline": "as §1"}, "Mus musculus [3]": {"species_on_record": "Mus musculus", "test": "Biodistribution of [18F]-radiolabeled compound in the mouse intestine after 15 minutes (average uptake in (%injected dose)/(% body weight)", "format": "ADME, organism-based", "conditions": "in vivo, 0.25 h", "outline": "as §1"}, "Mus musculus [4]": {"species_on_record": "Mus musculus", "test": "Biodistribution of [18F]-radiolabeled compound in the mouse brain after 90 minutes (average uptake in (%injected dose)/(% body weight)", "format": "ADME, organism-based", "conditions": "in vivo, 1.5 h", "outline": "as §1"}, "Mus musculus [5]": {"species_on_record": "Mus musculus", "test": "Biodistribution of [18F]-radiolabeled compound in the mouse heart after 5 minutes (average uptake in (%injected dose)/(% body weight)", "format": "ADME, organism-based", "conditions": "in vivo", "outline": "as §1"}, "Mus musculus [6]": {"species_on_record": "Mus musculus", "test": "Biodistribution of [18F]-radiolabeled compound in the mouse spleen after 30 minutes (average uptake in (%injected dose)/(% body weight)", "format": "ADME, organism-based", "conditions": "in vivo, 0.5 h", "outline": "as §1"}, "Mus musculus [7]": {"species_on_record": "Mus musculus", "test": "Biodistribution of [18F]-radiolabeled compound in the mouse kidney after 30 minutes (average uptake in (%injected dose)/(% body weight)", "format": "ADME, organism-based", "conditions": "in vivo, 0.5 h", "outline": "as §1"}, "Mus musculus [8]": {"species_on_record": "Mus musculus", "test": "Biodistribution of [18F]-radiolabeled compound in the mouse kidney after 15 minutes (average uptake in (%injected dose)/(% body weight)", "format": "ADME, organism-based", "conditions": "in vivo, 0.25 h", "outline": "as §1"}, "Mus musculus [9]": {"species_on_record": "Mus musculus", "test": "Biodistribution of [18F]-radiolabeled compound in the mouse brain after 5 minutes (average uptake in (%injected dose)/(% body weight)", "format": "ADME, organism-based", "conditions": "in vivo", "outline": "as §1"}, "Mus musculus [10]": {"species_on_record": "Mus musculus", "test": "Biodistribution of [18F]-radiolabeled compound in the mouse heart after 60 minutes (average uptake in (%injected dose)/(% body weight)", "format": "ADME, organism-based", "conditions": "in vivo, 1 h", "outline": "as §1"}, "Mus musculus [11]": {"species_on_record": "Mus musculus", "test": "Biodistribution of [18F]-radiolabeled compound in the mouse muscle after 15 minutes (average uptake in (%injected dose)/(% body weight)", "format": "ADME, organism-based, Muscle tissue", "conditions": "in vivo, 0.25 h", "outline": "as §1"}, "Mus musculus [12]": {"species_on_record": "Mus musculus", "test": "Biodistribution of [18F]-radiolabeled compound in the mouse blood after 60 minutes (average uptake in (%injected dose)/(% body weight)", "format": "ADME, organism-based", "conditions": "in vivo, 1 h", "outline": "as §1"}, "Mus musculus [13]": {"species_on_record": "Mus musculus", "test": "Biodistribution of [18F]-radiolabeled compound in the mouse spleen after 60 minutes (average uptake in (%injected dose)/(% body weight)", "format": "ADME, organism-based", "conditions": "in vivo, 1 h", "outline": "as §1"}, "Mus musculus [14]": {"species_on_record": "Mus musculus", "test": "Biodistribution of [18F]-radiolabeled compound in the mouse bone after 15 minutes (average uptake in (%injected dose)/(% body weight)", "format": "ADME, organism-based, Bone element", "conditions": "in vivo, 0.25 h", "outline": "as §1"}, "Mus musculus [15]": {"species_on_record": "Mus musculus", "test": "Biodistribution of [18F]-radiolabeled compound in the mouse blood after 90 minutes (average uptake in (%injected dose)/(% body weight)", "format": "ADME, organism-based", "conditions": "in vivo, 1.5 h", "outline": "as §1"}, "Mus musculus [16]": {"species_on_record": "Mus musculus", "test": "Biodistribution of [18F]-radiolabeled compound in the mouse liver after 15 minutes (average uptake in (%injected dose)/(% body weight)", "format": "ADME, organism-based", "conditions": "in vivo, 0.25 h", "outline": "as §1"}, "Mus musculus [17]": {"species_on_record": "Mus musculus", "test": "Biodistribution of [18F]-radiolabeled compound in the mouse brain after 60 minutes (average uptake in (%injected dose)/(% body weight)", "format": "ADME, organism-based", "conditions": "in vivo, 1 h", "outline": "as §1"}, "Mus musculus [18]": {"species_on_record": "Mus musculus", "test": "Biodistribution of [18F]-radiolabeled compound in the mouse liver after 30 minutes (average uptake in (%injected dose)/(% body weight)", "format": "ADME, organism-based", "conditions": "in vivo, 0.5 h", "outline": "as §1"}, "Mus musculus [19]": {"species_on_record": "Mus musculus", "test": "Biodistribution of [18F]-radiolabeled compound in the mouse kidney after 90 minutes (average uptake in (%injected dose)/(% body weight)", "format": "ADME, organism-based", "conditions": "in vivo, 1.5 h", "outline": "as §1"}, "Mus musculus [20]": {"species_on_record": "Mus musculus", "test": "Biodistribution of [18F]-radiolabeled compound in the mouse lung after 90 minutes (average uptake in (%injected dose)/(% body weight)", "format": "ADME, organism-based", "conditions": "in vivo, 1.5 h", "outline": "as §1"}, "Mus musculus [21]": {"species_on_record": "Mus musculus", "test": "Biodistribution of [18F]-radiolabeled compound in the mouse bone after 5 minutes (average uptake in (%injected dose)/(% body weight)", "format": "ADME, organism-based, Bone element", "conditions": "in vivo", "outline": "as §1"}, "Mus musculus [22]": {"species_on_record": "Mus musculus", "test": "Biodistribution of [18F]-radiolabeled compound in the mouse muscle after 60 minutes (average uptake in (%injected dose)/(% body weight)", "format": "ADME, organism-based, Muscle tissue", "conditions": "in vivo, 1 h", "outline": "as §1"}, "[23]": {"test": "Ratio between Vmax and Km", "format": "ADME", "outline": "(§2)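 Rat liver MAO (crude P2 mitochondrial fraction from adult male Wistar rats, in pH 7.4 phosphate buffer) incubated with substrate at 30 μM to 5 mM; colorimetric detection of H2O2 formed. Blanks contained 0.1 mM pargyline. Vmax and Km from linear regression of Lineweaver-Burk plots; means ± SE of n separate experiments; ANOVA with post-hoc Scheffe test.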"}, "Mus musculus [24]": {"species_on_record": "Mus musculus", "test": "Biodistribution of [18F]-radiolabeled compound in the mouse spleen after 5 minutes (average uptake in (%injected dose)/(% body weight)", "format": "ADME, organism-based", "conditions": "in vivo", "outline": "as §1"}, "Mus musculus [25]": {"species_on_record": "Mus musculus", "test": "Biodistribution of [18F]-radiolabeled compound in the mouse bone after 30 minutes (average uptake in (%injected dose)/(% body weight)", "format": "ADME, organism-based, Bone element", "conditions": "in vivo, 0.5 h", "outline": "as §1"}, "Mus musculus [26]": {"species_on_record": "Mus musculus", "test": "Biodistribution of [18F]-radiolabeled compound in the mouse bone after 90 minutes (average uptake in (%injected dose)/(% body weight)", "format": "ADME, organism-based, Bone element", "conditions": "in vivo, 1.5 h", "outline": "as §1"}, "[27]": {"test": "separate experiments, n=4)", "format": "ADME", "outline": "as §2"}}}
{"smiles": "CN1CC=C(c2ccccc2CF)CC1", "values": [{"measurement": "Time", "setting": "Mus musculus [1]", "result": 2.22, "unit": "min"}, {"measurement": "Time", "setting": "Mus musculus [2]", "result": 0.88, "unit": "min"}, {"measurement": "Time", "setting": "Mus musculus [3]", "result": 1.99, "unit": "min"}, {"measurement": "Time", "setting": "Mus musculus [4]", "result": 0.76, "unit": "min"}, {"measurement": "Time", "setting": "Mus musculus [5]", "result": 2.54, "unit": "min"}, {"measurement": "Time", "setting": "Mus musculus [6]", "result": 1.04, "unit": "min"}, {"measurement": "Time", "setting": "Mus musculus [7]", "result": 1.36, "unit": "min"}, {"measurement": "Time", "setting": "Mus musculus [8]", "result": 2.64, "unit": "min"}, {"measurement": "Time", "setting": "Mus musculus [9]", "result": 1.48, "unit": "min"}, {"measurement": "Time", "setting": "Mus musculus [10]", "result": 1.88, "unit": "min"}, {"measurement": "Time", "setting": "Mus musculus [11]", "result": 0.54, "unit": "min"}, {"measurement": "Time", "setting": "Mus musculus [12]", "result": 0.31, "unit": "min"}, {"measurement": "Time", "setting": "Mus musculus [13]", "result": 0.93, "unit": "min"}, {"measurement": "Time", "setting": "Mus musculus [14]", "result": 1.58, "unit": "min"}, {"measurement": "Time", "setting": "Mus musculus [15]", "result": 0.25, "unit": "min"}, {"measurement": "Time", "setting": "Mus musculus [16]", "result": 2.33, "unit": "min"}, {"measurement": "Time", "setting": "Mus musculus [17]", "result": 0.65, "unit": "min"}, {"measurement": "Time", "setting": "Mus musculus [18]", "result": 1.36, "unit": "min"}, {"measurement": "Time", "setting": "Mus musculus [19]", "result": 0.72, "unit": "min"}, {"measurement": "Time", "setting": "Mus musculus [20]", "result": 1.46, "unit": "min"}, {"measurement": "Time", "setting": "Mus musculus [21]", "result": 0.87, "unit": "min"}, {"measurement": "Time", "setting": "Mus musculus [22]", "result": 0.3, "unit": "min"}, {"measurement": "Ratio", "setting": "[23]", "result": 3.83}, {"measurement": "Time", "setting": "Mus musculus [24]", "result": 1.37, "unit": "min"}, {"measurement": "Time", "setting": "Mus musculus [25]", "result": 1.91, "unit": "min"}, {"measurement": "Time", "setting": "Mus musculus [26]", "result": 3.32, "unit": "min"}, {"measurement": "Km", "setting": "[27]", "result": 159, "unit": "µM"}]}
